From PMC10692396 (Acta Pharmaceutica Sinica. B, 2023)

Experiments:
[1] = test system: M2 markers CD206 and ARG1 in BMDM cells; assay: In vitro differentiation of BMDMs; assay type: cell-based, mouse; details: BMDM stimulated with CSF1, IL4, IL13; compound 100 nmol/L, 48 h
Outline: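 Mouse BMDMs were seeded at 2.5 × 10^6/well and grown 7 days in 10 ng/mL CSF1. CD206 and ARG1 were measured by flow cytometry. Three independent experiments, t-test.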

[2] = test system: D283 medulloblastoma xenograft; assay: D283 subcutaneous xenograft in NOD-SCID mice; assay type: in vivo; details: oral, 14 days
Outline: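 D283 cells (5 × 106 in 200 μL, half Matrigel) were injected s.c. into the right flank of NOD-SCID mice. Mice were randomized at about 120 mm3 (n = 9/group) and dosed orally twice daily. Tumor size (caliper) and body weight were taken three times weekly. Mice were euthanized after 14 days of dosing and tumors weighed.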

[3] = test system: U251 GBM xenograft tumors; assay: U251 subcutaneous xenograft in nude mice; assay type: in vivo; details: for expression of angiogenic markers CD31 and CD105: U251 tumor tissues; for expression of angiogenic markers CD31 and CD105 / expression of M2 phenotype macrophage marker(s) (CD206): IHC; for expression of M2 phenotype macrophage marker(s) (CD206): tumor tissue; for tumor volume reduced: U251 xenograft
[4] = test system: intracranial glioma tumor U87MG; assay: Intracranial U87MG-luc tumor model in nude mice; assay type: in vivo; details: for median survival time: control 41 days
VEGFR-1 = VEGFR-1 (Homo sapiens, UniProt P17948); assay: ELISA kinase assay; assay type: biochemical
VEGFR-3 = VEGFR-3 (Homo sapiens, UniProt P35916); assay: ELISA kinase assay; assay type: biochemical
VEGFR-3, sequence (P35916 25-1363): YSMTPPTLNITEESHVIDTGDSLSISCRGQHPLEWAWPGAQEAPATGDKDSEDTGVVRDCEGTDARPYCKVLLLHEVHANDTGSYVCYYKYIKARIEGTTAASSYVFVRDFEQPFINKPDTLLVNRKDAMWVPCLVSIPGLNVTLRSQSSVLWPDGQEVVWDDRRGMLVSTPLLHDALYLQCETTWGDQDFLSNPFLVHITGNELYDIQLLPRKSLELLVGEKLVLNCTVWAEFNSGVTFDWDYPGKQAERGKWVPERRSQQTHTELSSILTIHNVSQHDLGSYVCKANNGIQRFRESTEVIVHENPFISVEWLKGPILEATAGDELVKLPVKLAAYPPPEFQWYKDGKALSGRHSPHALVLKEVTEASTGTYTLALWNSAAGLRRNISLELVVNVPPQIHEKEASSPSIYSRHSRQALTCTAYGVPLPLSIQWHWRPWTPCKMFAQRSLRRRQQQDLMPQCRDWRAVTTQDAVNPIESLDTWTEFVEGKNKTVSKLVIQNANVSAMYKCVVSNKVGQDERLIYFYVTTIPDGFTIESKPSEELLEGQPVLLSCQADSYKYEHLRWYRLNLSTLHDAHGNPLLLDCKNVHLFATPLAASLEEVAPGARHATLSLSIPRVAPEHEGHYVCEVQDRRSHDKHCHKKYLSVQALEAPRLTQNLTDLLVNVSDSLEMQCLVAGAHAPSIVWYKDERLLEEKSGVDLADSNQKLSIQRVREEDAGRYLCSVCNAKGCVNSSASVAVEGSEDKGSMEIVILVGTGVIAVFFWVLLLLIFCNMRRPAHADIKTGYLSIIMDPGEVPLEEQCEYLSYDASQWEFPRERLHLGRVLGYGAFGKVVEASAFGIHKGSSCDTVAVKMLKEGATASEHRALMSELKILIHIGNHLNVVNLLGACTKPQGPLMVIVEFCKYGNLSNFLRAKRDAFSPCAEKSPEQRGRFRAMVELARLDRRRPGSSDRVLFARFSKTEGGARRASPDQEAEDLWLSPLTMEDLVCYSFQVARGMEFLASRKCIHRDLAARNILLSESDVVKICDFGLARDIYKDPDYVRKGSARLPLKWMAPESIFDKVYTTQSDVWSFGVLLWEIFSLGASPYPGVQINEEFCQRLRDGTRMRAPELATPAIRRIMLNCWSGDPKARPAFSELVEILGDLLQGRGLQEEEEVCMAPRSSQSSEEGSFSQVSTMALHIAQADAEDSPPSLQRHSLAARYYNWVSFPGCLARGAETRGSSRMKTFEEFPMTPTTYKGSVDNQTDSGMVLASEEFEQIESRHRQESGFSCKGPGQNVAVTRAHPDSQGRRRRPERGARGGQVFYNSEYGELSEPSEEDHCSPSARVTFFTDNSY

c-Kit = c-Kit (Homo sapiens, UniProt P10721); assay: ELISA kinase assay; assay type: biochemical
c-Kit, sequence (P10721 26-976): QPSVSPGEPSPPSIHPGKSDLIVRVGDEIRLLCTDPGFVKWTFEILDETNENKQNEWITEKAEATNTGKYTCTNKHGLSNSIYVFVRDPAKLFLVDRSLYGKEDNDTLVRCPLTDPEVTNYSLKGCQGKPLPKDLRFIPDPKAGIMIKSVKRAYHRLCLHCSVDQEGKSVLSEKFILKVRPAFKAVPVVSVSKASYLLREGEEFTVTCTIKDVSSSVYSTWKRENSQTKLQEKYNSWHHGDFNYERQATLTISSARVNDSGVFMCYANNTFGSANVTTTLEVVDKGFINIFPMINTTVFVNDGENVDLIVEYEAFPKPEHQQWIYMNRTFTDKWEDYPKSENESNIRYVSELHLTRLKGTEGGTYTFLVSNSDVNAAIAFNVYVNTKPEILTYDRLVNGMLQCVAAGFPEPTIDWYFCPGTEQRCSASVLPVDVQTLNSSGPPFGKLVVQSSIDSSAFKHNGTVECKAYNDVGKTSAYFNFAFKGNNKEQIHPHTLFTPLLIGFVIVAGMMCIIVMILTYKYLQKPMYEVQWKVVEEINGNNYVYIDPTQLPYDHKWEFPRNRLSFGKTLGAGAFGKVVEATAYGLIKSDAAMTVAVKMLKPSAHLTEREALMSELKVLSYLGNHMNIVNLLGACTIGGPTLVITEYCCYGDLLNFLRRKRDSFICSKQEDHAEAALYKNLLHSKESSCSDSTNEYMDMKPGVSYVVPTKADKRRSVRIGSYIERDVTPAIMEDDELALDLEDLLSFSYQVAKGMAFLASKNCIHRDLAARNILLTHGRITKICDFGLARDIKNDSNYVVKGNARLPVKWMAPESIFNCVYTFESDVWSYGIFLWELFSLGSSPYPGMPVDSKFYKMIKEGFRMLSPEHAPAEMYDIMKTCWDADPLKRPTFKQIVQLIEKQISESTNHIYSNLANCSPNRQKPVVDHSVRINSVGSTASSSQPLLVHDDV

c-Kit (D816H) = c-Kit (D816H) (Homo sapiens, UniProt P10721, D816H); assay: ELISA kinase assay; assay type: biochemical
c-Kit (D816H), sequence (P10721 26-976 D816H): as the sequence (P10721 26-976) above, with D791H counted along it

PDGFRα (V561D) = PDGFRα (V561D) (Homo sapiens, UniProt P16234, V561D); assay: ELISA kinase assay; assay type: biochemical
PDGFRα (V561D), sequence (P16234 24-1089 V561D): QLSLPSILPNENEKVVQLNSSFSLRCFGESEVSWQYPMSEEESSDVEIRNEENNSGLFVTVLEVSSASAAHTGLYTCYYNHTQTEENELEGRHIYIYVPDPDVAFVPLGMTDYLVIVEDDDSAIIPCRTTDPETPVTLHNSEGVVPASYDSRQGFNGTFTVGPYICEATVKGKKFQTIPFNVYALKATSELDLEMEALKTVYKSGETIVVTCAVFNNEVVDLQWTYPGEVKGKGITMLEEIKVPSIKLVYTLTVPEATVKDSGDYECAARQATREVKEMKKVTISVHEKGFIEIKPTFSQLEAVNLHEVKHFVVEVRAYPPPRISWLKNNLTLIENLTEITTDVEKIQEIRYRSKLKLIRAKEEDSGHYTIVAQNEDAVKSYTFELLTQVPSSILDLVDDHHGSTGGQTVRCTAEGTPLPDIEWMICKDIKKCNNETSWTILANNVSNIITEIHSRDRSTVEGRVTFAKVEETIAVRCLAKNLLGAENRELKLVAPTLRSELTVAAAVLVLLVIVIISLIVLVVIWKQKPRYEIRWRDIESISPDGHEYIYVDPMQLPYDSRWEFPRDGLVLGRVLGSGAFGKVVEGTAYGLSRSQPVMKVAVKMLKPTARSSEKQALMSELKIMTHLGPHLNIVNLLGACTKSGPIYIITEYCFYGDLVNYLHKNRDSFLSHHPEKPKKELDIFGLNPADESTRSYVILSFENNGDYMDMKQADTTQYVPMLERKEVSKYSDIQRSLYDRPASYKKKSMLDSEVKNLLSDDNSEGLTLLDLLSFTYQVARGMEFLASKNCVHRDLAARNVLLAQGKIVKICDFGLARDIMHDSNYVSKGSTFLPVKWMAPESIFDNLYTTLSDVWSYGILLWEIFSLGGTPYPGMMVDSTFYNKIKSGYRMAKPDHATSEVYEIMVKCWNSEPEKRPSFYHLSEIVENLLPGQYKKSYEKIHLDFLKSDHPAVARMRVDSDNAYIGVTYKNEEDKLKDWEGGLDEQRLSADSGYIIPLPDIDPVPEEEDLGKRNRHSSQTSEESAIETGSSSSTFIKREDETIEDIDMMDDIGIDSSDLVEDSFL

CSF1R = CSF1R (Homo sapiens, UniProt P07333); assay: Surface plasmon resonance; assay type: binding; details: Biacore 8K, protein immobilized on CM5 chip
CSF1R, sequence (P07333 20-972): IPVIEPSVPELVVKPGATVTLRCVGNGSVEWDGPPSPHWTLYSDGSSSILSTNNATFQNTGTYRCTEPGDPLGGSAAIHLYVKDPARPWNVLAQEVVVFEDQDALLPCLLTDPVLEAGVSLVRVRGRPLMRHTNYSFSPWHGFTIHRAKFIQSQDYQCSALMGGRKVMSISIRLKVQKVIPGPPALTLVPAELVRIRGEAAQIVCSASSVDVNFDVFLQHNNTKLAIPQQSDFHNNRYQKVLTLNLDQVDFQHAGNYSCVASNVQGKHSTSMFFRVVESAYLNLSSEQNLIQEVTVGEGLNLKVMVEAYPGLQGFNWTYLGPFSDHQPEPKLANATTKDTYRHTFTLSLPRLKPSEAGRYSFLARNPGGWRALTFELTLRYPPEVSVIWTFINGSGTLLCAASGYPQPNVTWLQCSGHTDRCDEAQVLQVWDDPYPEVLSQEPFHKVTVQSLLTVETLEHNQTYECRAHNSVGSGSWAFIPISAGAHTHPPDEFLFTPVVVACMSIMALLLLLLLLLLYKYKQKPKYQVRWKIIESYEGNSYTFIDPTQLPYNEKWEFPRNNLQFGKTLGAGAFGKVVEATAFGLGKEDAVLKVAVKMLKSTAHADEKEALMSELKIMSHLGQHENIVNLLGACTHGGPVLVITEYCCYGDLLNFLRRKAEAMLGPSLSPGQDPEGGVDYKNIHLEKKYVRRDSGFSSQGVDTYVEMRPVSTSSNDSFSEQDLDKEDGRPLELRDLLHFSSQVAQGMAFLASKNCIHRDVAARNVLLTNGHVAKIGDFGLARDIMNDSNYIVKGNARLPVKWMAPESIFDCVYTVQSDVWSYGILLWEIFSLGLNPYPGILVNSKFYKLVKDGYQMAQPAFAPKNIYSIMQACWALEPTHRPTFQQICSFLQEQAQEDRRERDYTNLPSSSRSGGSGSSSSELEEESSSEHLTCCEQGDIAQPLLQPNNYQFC
Outline: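 Human CSF1R was directly immobilized on a CM5 chip (Biacore 8K), with test compound as analyte. Multi-cycle kinetics used 180 s injection and 180 s dissociation.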

panel of 328 kinases = assay: Kinase profiling, whole panel; assay type: biochemical, human; details: 0.1 μmol/L SYHA1813
HUVEC = assay: VEGF-stimulated cell viability; assay type: cell-based; details: Homo sapiens, 72 h, read-out: IC50 HUVEC cell viability
phosphorylation of CSF1R = assay: Western blot of CSF1R signaling in BMDM; assay type: cell-based, mouse; details: BMDM cells, CSF1 stimulation
Outline: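 Fresh mouse BMDMs (2.5 × 10^6/well) were grown 7 days with 10 ng/mL CSF1, with a medium change at day 3. Cells were serum-starved 6 h, given test compound for 2 h, then stimulated with 50 ng/mL CSF1 for 15 min. BCA-normalized SDS lysates were blotted for p-CSF1R, CSF1R, p-AKT and AKT. Densitometry was normalized to tubulin across three independent repeats.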

tube formation of HUVECs = assay: Tube formation assay; assay type: cell-based, Human; details: VEGF 100 ng/mL, 8 h, concentration-dependent
Outline: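 HUVECs were starved 24 h, then seeded at 20,000 cells/well on growth-factor-reduced Matrigel. Graded test compound concentrations and VEGF (final 100 ng/mL) were added for 8 h. Tubes were photographed through a stereoscope at 4×.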

[5] = test system: neovascularization in chick embryos; assay: Chicken chorioallantoic membrane; assay type: in vivo; details: CAM assay, 48 h
Outline: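 Fertilized eggs were incubated 7 days at 37 °C, 50% humidity. Suction at the broad end made a false air sac, and a 1 cm2 shell window was opened. Glass coverslips (0.5 cm × 0.5 cm) soaked in test compound or vehicle were laid between preexisting vessels, followed by a further 48 h incubation. Neovascular zones beside the coverslips were photographed under a stereomicroscope.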

[6] = Pharmacokinetics and brain distribution; assay type: in vivo, CD-1 mice; details: male, CD-1, mouse, po, 10 mg/kg
Outline: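 Thirty male CD-1 mice were split into six groups, one per sampling time (0.5, 1, 2, 4, 8, 24 h), after a single oral 10 mg/kg dose. Plasma was taken from retro-orbital blood. Brains were collected after intracardial perfusion, rinsed in saline, blotted, weighed and homogenized in MeOH-ACN (1/1, 5 mL/g tissue).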

mouse glioma GL261-luc = assay: Intracranial GL261-luc model in immunocompetent mice; assay type: in vivo, C57BL/6 mice
Outline: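 Male C57BL/6 mice aged 4–6 weeks received 2 × 10^5 GL261-luc cells intracranially into the right frontal lobe. About 5 days after inoculation, mice were randomized by IVIS bioluminescence. Brain signal was then imaged once or twice weekly.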

DBT mouse glioma [7] = assay: DBT subcutaneous model in immunocompetent mice; assay type: in vivo, BALB/c mice; details: 10 mg/kg twice daily
Outline: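 BALB/c mice received 5 × 10^6 DBT cells in 200 μL PBS s.c. in the right flank. At about 120 mm3 they were randomized to control or 10 mg/kg (n = 6/group), dosed orally twice daily. Tumor size and body weight were measured three times weekly, and growth was expressed as RTV, mean ± SEM. CD8 was stained by IHC and scored by the multiplicative quick score method.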

DBT mouse glioma [8] = assay: DBT model, combination with anti-PD-1; assay type: in vivo, BALB/c mice; details: SYHA1813 5 mg/kg p.o. twice daily, anti-PD-1 200 μg i.p. twice a week, or both
[9] = test system: recurrent high-grade glioma; assay: First-in-human phase I trial; assay type: in vivo, patients
glioma cell lines = assay: Cell viability; assay type: cell-based; details: read-out: IC50 against glioma cell lines
Outline: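 GL261, DBT, D283, U87MG and U251 cells were plated, left overnight, then given a range of test compound concentrations for 72 h at 37 °C, 5% CO2. Growth was read by CCK-8. D283 was grown in MEM with 10% FBS, 1% NEAA and 1% NaP. Lines were STR-authenticated.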

[10] = test system: cells with high expression of Aurora-B; assay: Cytotoxicity in Aurora-B high cells; assay type: cell-based; details: data not shown
[11] = test system: phosphorylation of RET in tumor tissue; assay: RET phosphorylation in tumor tissue; assay type: in vivo; details: data not shown

In the case of `FC(F)(F)c1ccc(CNc2ccc(Cc3c[nH]c4ncc(Cl)cc34)cn2)cn1` [PLX3397, reference compound], the “expression of M2 markers CD206 and ARG1” value [1] is reported as “significant decrease”.
In the case of `Cn1nnc2c(C(N)=O)ncn2c1=O` [TMZ, temozolomide, reference compound], the “tumor growth in D283 xenograft” value [2] is reported as “dramatically insensitive”.
With `CNC(=O)c1ccccc1Sc1ccc2c(/C=C/c3ccccn3)n[nH]c2c1` [Axitinib, reference compound] the “expression of angiogenic markers CD31 and CD105” value [3] was “effectively suppressed”, the “expression of M2 phenotype macrophage marker(s) (CD206)” value [3] was “no significant changes” and the median survival time ([4]; 40 mg/kg orally twice daily) was 41 days.
`Cc1cc(NC(=O)c2cccc3cc(-c4cccc5[nH]nc(N)c45)ccc23)ccc1F` [SYHA1813, 6-(3-amino-1H-indazol-4-yl)-N-(4-fluoro-3-methylphenyl)-1-naphthamide] showed an IC50 (VEGFR-1) of 0.0028 µM, an IC50 (VEGFR-3) of 0.0043 µM and an IC50 (c-Kit) of 0.163 µM. For the same compound, the IC50 (c-Kit (D816H)) was 0.134 µM, the IC50 (PDGFRα (V561D)) was 0.0024 µM and the “SPR binding to CSF1R” value (CSF1R) was “robust binding signal”. The “inhibition relative to the control, most of the kinases” value (panel of 328 kinases) was “less than 80%”, the IC50 (HUVEC) was 0.013 µM and the “phosphorylation of CSF1R and activation of downstream AKT” value (phosphorylation of CSF1R) was “dramatically blocked”. For the same compound, the “expression of M2 markers CD206 and ARG1” value [1] was “significant decrease”, the “tube formation of HUVECs” value (tube formation of HUVECs) was “considerably blocked” and the “neovascularization in chick embryos” value [5] was “significantly inhibited”. For the same compound, the tumor volume reduced ([3]; 5 mg/kg orally twice daily) was 67.7%, the tumor volume reduced ([3]; 10 mg/kg orally twice daily) was 81.0% and the “body weight of the animals” value ([3]; U251, U87MG and D283 xenograft models) was “not significantly changed”. For the same compound, the “expression of angiogenic markers CD31 and CD105” value [3] was “dramatically reduced”, the “expression of M2 phenotype macrophage marker(s) (CD206)” value [3] was “significantly inhibited” and the “tumor growth in D283 xenograft” value [2] was “effectively inhibited tumor growth”. It also gave a Cmax ([6]; brain) of 1210 ng/g, an AUC(0-t) ([6]; plasma) of 4.54 µg·h/mL and a Cmax ([6]; plasma) of 1.42 µg/mL. The median survival time ([4]; 20 mg/kg orally twice daily) was 54 days, the “first death of mice” value ([4]; 40 mg/kg group, control Day 31) was 43 days and the “death of the last mouse” value ([4]; 40 mg/kg group, control Day 52) was 75 days. The median survival time ([4]; 40 mg/kg orally twice daily) was 58.5 days, the median survival time (mouse glioma GL261-luc) was “prolonged median survival time” and the “tumor growth of DBT glioma and tumor weight” value (DBT mouse glioma [7]; BALB/c mice) was “suppressed”. For the same compound, the “CD8+ T cells in tumor tissue” value (DBT mouse glioma [7]; IHC) was “dramatically increased”, the tumor growth (DBT mouse glioma [8]) was “slightly inhibited” and the “Response Assessment in Neuro-Oncology (RANO)” value ([9]; 5 mg once daily, 4 cycles, recurrent anaplastic oligodendrocytoma patient) was “stable disease”. The “contrast-enhancement on T1-weighted images and vasogenic edema on FLAIR images” value ([9]; 15 mg/day, recurrent GBM (WHO IV) patient, first follow-up) was “drastic reduction”, the IC50 (glioma cell lines) was over 20 µM and the “cytotoxicity to cells with high expression of Aurora-B” value [10] was “no apparent cytotoxicity”. For the same compound, the “phosphorylation of RET in tumor tissue” value [11] was “rarely inhibited”.
